Source: ChEMBL document CHEMBL1141506, “Synthesis and cytotoxic activity of a new series of topoisomerase I inhibitors” (Bioorg Med Chem Lett, 2008)
Activity calls are given as the source filed them. The rule behind the calls is not given here.

What was measured:
NCI-H460 = assay: Cytotoxicity against human NCI-H460 cells after 1 hr; assay type: functional, cell-based; conditions: NCI-H460, 1 h
Method in brief: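 Cells harvested at 72 h and counted by Coulter counter. IC50 is the concentration giving 50% less growth than untreated control, as mean of three assays.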

[1] = target: T1, DNA topoisomerase 1 (Homo sapiens) (UniProt P11387); assay: Inhibition of human recombinant topoisomerase 1 assessed as DNA plasmid relaxation after 30 mins
T1 sequence (whole entry): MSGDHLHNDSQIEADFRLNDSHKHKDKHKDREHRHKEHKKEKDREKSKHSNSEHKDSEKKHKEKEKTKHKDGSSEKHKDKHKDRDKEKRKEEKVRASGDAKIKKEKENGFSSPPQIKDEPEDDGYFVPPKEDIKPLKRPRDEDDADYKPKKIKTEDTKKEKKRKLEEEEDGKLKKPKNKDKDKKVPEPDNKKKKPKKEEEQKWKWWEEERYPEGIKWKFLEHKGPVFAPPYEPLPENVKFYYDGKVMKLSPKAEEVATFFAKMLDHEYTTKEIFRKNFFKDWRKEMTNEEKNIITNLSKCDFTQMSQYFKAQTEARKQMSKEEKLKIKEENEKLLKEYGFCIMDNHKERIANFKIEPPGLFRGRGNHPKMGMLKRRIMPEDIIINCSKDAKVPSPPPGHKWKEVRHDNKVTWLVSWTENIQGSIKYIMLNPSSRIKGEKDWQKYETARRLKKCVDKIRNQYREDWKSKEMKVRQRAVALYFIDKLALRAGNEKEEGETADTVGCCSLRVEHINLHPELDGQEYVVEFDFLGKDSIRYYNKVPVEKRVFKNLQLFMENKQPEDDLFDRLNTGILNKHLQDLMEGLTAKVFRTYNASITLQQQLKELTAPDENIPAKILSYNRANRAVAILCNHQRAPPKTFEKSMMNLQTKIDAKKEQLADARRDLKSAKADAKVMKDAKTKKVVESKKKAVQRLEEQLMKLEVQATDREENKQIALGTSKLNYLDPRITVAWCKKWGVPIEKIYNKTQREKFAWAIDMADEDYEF
Method in brief: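 Supercoiled pBR322 DNA (200 ng) with purified topo I in 20 mM Tris–HCl pH 7.6, 150 mM KCl, 5 mM MgCl2, 0.1 mM EDTA, 0.1 mM DTT, 0.5 µg/ml BSA. Compound at 1, 10, 50 µM, 30 min at 37 °C. Stopped with SDS/proteinase K at 42 °C for 45 min. Run on 0.8% agarose, ethidium bromide stained.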

[2] = target: T1, DNA topoisomerase 1 (Homo sapiens); assay: Effect on stabilization of human recombinant topoisomerase 1-mediated DNA cleavage after 30 mins
Method in brief: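 3'-end-labelled 751-bp BamHI–EcoRI SV40 DNA fragment (20,000 cpm/sample) with 640 ng full-length human recombinant topo I. Buffer: 10 mM Tris–HCl pH 7.6, 150 mM KCl, 5 mM MgCl2, 15 µg/ml BSA, 0.1 mM DTT. Drug at 1, 10, 50 µM, 30 min at 37 °C. Stopped with 0.5% SDS/0.3 mg/ml proteinase K, 45 min at 42 °C. Denaturing 8% polyacrylamide gel.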

Activity [1] | Activity [2] | Structure (SMILES) | IC50 (NCI-H460)
– | – | CC[C@@]1(O)C(=O)OCc2c1cc1n(c2=O)Cc2cc3c(CN(C)C)c(O)ccc3nc2-1 [TOPOTECAN] | 1.18 µM
– | – | Cc1cc(=O)c2c(O)cc3c(c2o1)C(=O)c1c(O)cc(O)cc1C3=O [TOPOPYRONE C] | 29.5 µM
– | – | Cc1cc(=O)c2ccc3c(c2o1)C(=O)c1c(O)ccc([N+](=O)[O-])c1C3=O | 9.1 µM
inactive | – | Cc1oc2c3c(ccc2c(=O)c1Br)C(=O)c1ccc(Br)c(O)c1C3=O | 4.95 µM
inactive | Active | Cc1cc(=O)c2ccc3c(c2o1)C(=O)c1c(O)cccc1C3=O | 5.5 µM
– | Active | COc1cccc2c1C(=O)c1c(O)cccc1C2=O | > 100 µM
– | – | O=C1c2cccc(O)c2C(=O)c2c1ccc1c(=O)cc(-c3ccccc3)oc21 | 7.06 µM
– | – | COc1cccc2c1C(=O)c1c(ccc3c(=O)cc(C)oc13)C2=O | > 260 µM
– | Active | COc1cccc2c1C(=O)c1c(OCCN(C)C)cccc1C2=O | > 100 µM
– | – | COc1cc(OC)c2c(c1)C(=O)c1cc(OC)c3c(=O)cc(C)oc3c1C2=O | > 100 µM
– | – | COc1cccc2c1C(=O)c1c(ccc3c(=O)cc(-c4ccccc4)oc13)C2=O | > 100 µM
– | – | Cc1cc(=O)c2ccc3c(c2o1)C(=O)c1c(OCCN(C)C)cccc1C3=O | 7.15 µM
– | – | Cc1oc2c3c(ccc2c(=O)c1Br)C(=O)c1cccc(O)c1C3=O | 6.5 µM
– | Active | COc1cccc2c1C(=O)c1c(O)ccc([N+](=O)[O-])c1C2=O | 160 µM
